The values below come from ChEMBL document CHEMBL1629437, “A novel PET marker for in vivo quantification of myelination” (Bioorg Med Chem, 2010).

The source made the active and inactive calls.

The subject of data set [1] is Liver. Kind of data set: Biodistribution in Swiss-Webster mouse liver at 3.7 MBq, iv after 30 mins. The data set is classed as ADME, organism-based. Particulars: in vivo, 0.5 h. In a few lines:
(§1)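 About 3.7 MBq (100 μCi) of [11C]MeDAS was given by tail vein to Swiss-Webster mice, which were euthanized by cardiac excision at 5, 30 and 60 min. Heart, liver, spleen, lung, kidney, stomach and intestine were removed and counted in an automatic gamma well-counter. Results are %ID/organ, n = 3, mean ± SD.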

Data set [2] concerns Brain. Kind of data set: Biodistribution in Swiss-Webster mouse brain at 3.7 MBq, iv after 5 mins. The class given is ADME, organism-based. Particulars: in vivo. In a few lines: (§2)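 [11C]MeDAS, up to 3.7 MBq (100 μCi), was injected into the tail vein of Swiss-Webster mice (20-25 g). Brains were removed at 5, 30 and 60 min, weighed and gamma-counted. Decay-corrected uptake is given as %ID/organ, n = 3, mean ± SD.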

Data set [3] relates to Liver. Kind of data set: Biodistribution in Swiss-Webster mouse liver at 3.7 MBq, iv after 60 mins. The data set is classed as ADME, organism-based. Particulars: in vivo, 1 h. In a few lines:
as §1

Data set [4] relates to Spleen. Kind of data set: Biodistribution in Swiss-Webster mouse spleen at 3.7 MBq, iv after 5 mins. The class given is ADME, organism-based. Conditions: in vivo. In a few lines: as §1
The subject of data set [5] is Brain. Kind of data set: Drug uptake in Plp-Akt-DD transgenic mouse brain at 7.4 MBq, iv after 90 mins by microPET imaging analysis. Particulars: in vivo, 1.5 h.
Data set [6] relates to Kidney. Kind of data set: Biodistribution in Swiss-Webster mouse kidney at 3.7 MBq, iv after 30 mins. The data set is classed as ADME, organism-based. Conditions: in vivo, 0.5 h. In a few lines:
as §1

Data set [7] has as its system Stomach. Kind of data set: Biodistribution in Swiss-Webster mouse stomach at 3.7 MBq, iv after 30 mins. Conditions: in vivo, 0.5 h. The class given is ADME, organism-based. In a few lines:
as §1

Data set [8] can be described thus: Drug uptake in Swiss-Webster mouse corpus callosum at 111 MBq, iv. Particulars: in vivo.
The test system of data set [9] is Heart. Kind of data set: Biodistribution in Swiss-Webster mouse heart at 3.7 MBq, iv after 60 mins. The data set is classed as ADME, organism-based. Particulars: in vivo, 1 h. In a few lines: as §1
The subject of data set [10] is Lung. Kind of data set: Biodistribution in Swiss-Webster mouse lung at 3.7 MBq, iv after 5 mins. The data set is classed as ADME, organism-based. Particulars: in vivo. In a few lines: as §1
In data set [11] the test system is Lung. Kind of data set: Biodistribution in Swiss-Webster mouse lung at 3.7 MBq, iv after 60 mins. The data set is classed as ADME, organism-based. Conditions: in vivo, 1 h. In a few lines:
as §1

For data set [12], the system named is Spleen. Kind of data set: Biodistribution in Swiss-Webster mouse spleen at 3.7 MBq, iv after 30 mins. The class given is ADME, organism-based. Particulars: in vivo, 0.5 h. In a few lines: as §1
In data set [13] the test system is Kidney. Kind of data set: Biodistribution in Swiss-Webster mouse kidney at 3.7 MBq, iv after 60 mins. The class given is ADME, organism-based. Particulars: in vivo, 1 h. In a few lines:
as §1

In data set [14] the test system is Intestine. Kind of data set: Biodistribution in Swiss-Webster mouse intestine at 3.7 MBq, iv after 30 mins. The data set is classed as ADME, organism-based. Particulars: in vivo, 0.5 h. In a few lines: as §1
For data set [15], the system named is Brain. Kind of data set: Biodistribution in Swiss-Webster mouse brain at 3.7 MBq, iv after 30 mins. The class given is ADME, organism-based. Conditions: in vivo, 0.5 h. In a few lines:
as §2

Data set [16] has as its system Spleen. Kind of data set: Biodistribution in Swiss-Webster mouse spleen at 3.7 MBq, iv after 60 mins. The class given is ADME, organism-based. Conditions: in vivo, 1 h. In a few lines: as §1
Data set [17] has as its system Heart. Kind of data set: Biodistribution in Swiss-Webster mouse heart at 3.7 MBq, iv after 30 mins. The class given is ADME, organism-based. Particulars: in vivo, 0.5 h. In a few lines:
as §1

The subject of data set [18] is Stomach. Kind of data set: Biodistribution in Swiss-Webster mouse stomach at 3.7 MBq, iv after 5 mins. Conditions: in vivo. The class given is ADME, organism-based. In a few lines:
as §1

The test system of data set [19] is Intestine. Kind of data set: Biodistribution in Swiss-Webster mouse intestine at 3.7 MBq, iv after 60 mins. The class given is ADME, organism-based. Conditions: in vivo, 1 h. In a few lines:
as §1

Data set [20] deals with Brain. Kind of data set: Drug uptake in Swiss-Webster mouse brain at 111 MBq, iv after 20 mins by autoradiography. Particulars: in vivo. The data set is classed as ADME, organism-based.
Data set [21] has as its system Liver. Kind of data set: Biodistribution in Swiss-Webster mouse liver at 3.7 MBq, iv after 5 mins. The data set is classed as ADME, organism-based. Conditions: in vivo. In a few lines:
as §1

Data set [22] has as its system Heart. Kind of data set: Biodistribution in Swiss-Webster mouse heart at 3.7 MBq, iv after 5 mins. The data set is classed as ADME, organism-based. Conditions: in vivo. In a few lines:
as §1

The nature of data set [23]: Octanol-water partition coefficient, log P of the compound at pH 7.4. The class given is physicochemical. In a few lines:
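[11C]MeDAS (about 500,000 cpm, >98% radiochemical purity) was partitioned between n-octanol and phosphate buffer (pH 7.40) by vortexing 3 min at room temperature, then centrifuged at 3500 rpm for 5 min. The octanol layer was re-partitioned until values were consistent. logP = log of cpm/g octanol over cpm/g buffer, in triplicate.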

For data set [24], the system named is Intestine. Kind of data set: Biodistribution in Swiss-Webster mouse intestine at 3.7 MBq, iv after 5 mins. The class given is ADME, organism-based. Conditions: in vivo. In a few lines: as §1
In data set [25] the test system is Stomach. Kind of data set: Biodistribution in Swiss-Webster mouse stomach at 3.7 MBq, iv after 60 mins. The data set is classed as ADME, organism-based. Particulars: in vivo, 1 h. In a few lines:
as §1

The nature of data set [26]: Drug uptake in Plp-Akt-DD transgenic mouse corpus callosum 7.4 MBq, iv after 90 mins by microPET imaging analysis. Conditions: in vivo, 1.5 h.
The nature of data set [27]: Drug uptake in Swiss-Webster mouse corpus callosum at 111 MBq, iv after 20 mins by magnetic resonance imaging analysis. The class given is ADME, organism-based. Particulars: in vivo.
Data set [28] can be described thus: Drug uptake in Swiss-Webster mouse corpus callosum at 111 MBq, iv after 20 mins by magnetic resonance imaging analysis in presence of BDB. Conditions: in vivo. The class given is ADME, organism-based.
The subject of data set [29] is Brain. Kind of data set: Biodistribution in Swiss-Webster mouse brain at 3.7 MBq, iv after 60 mins. The class given is ADME, organism-based. Conditions: in vivo, 1 h. In a few lines: as §2
In data set [30] the test system is Lung. Kind of data set: Biodistribution in Swiss-Webster mouse lung at 3.7 MBq, iv after 30 mins. The class given is ADME, organism-based. Conditions: in vivo, 0.5 h. In a few lines:
as §1

Data set [31] concerns Kidney. Kind of data set: Biodistribution in Swiss-Webster mouse kidney at 3.7 MBq, iv after 5 mins. The class given is ADME, organism-based. Particulars: in vivo. In a few lines:
as §1

The species named for data set [32] is Mus musculus. Kind of data set: Binding affinity to myelin sheath in Plp-Akt-DD transgenic mouse corpus callosum by fluorescence assay. The data set is classed as tissue-based. In a few lines: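 Perfusion-fixed (4% PFA) brains from Plp-Akt-DD mice and wild-type SWR/J littermates (5 months old) were cut into 10 μm coronal cryosections and stained in vitro with 10 μM MeDAS. Fluorescence was imaged in the corpus callosum from the midline to below the apex of the cingulum, 8 images per mouse, 20× objective. Images were thresholded against Black-Gold reactivity and intensity was expressed relative to WT set at 100. n = 4, unpaired Student's t-test.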

For data set [33], the system named is Mus musculus. Kind of data set: In vivo binding affinity to myelin sheath in Plp-Akt-DD transgenic mouse corpus callosum at 25 mg/kg, iv after 30 mins by fluorescent microscopic analysis. Particulars: tested as the 11C-labelled form. The class given is functional, organism-based. Details: dose 25 mg/kg. In a few lines:
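Anesthetized Plp-Akt-DD mice and control littermates received MeDAS, 25 mg/kg (about 0.5 mg), by tail vein. After 30 min they were perfused with saline and then 4% PFA. Brains were postfixed overnight, cryoprotected in 30% sucrose and cut into 10 μm cryosections. Sections were imaged directly by fluorescence microscopy, with Black-Gold staining done for comparison.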

The species named for data set [34] is Mus musculus. Kind of data set: Binding affinity to myelin sheath in Plp-Akt-DD transgenic mouse corpus callosum at 10 uM after 20 mins. The class given is tissue-based. Particulars: tested as the 11C-labelled form.

As to `[11CH3]Nc1ccc(/C=C/c2ccc(N)cc2)cc1`, the Drug uptake was 10.83 %ID in the data set with Liver [1]; 2.56 %ID with Brain [2]; 7.75 %ID with Liver [3]; 0.28 %ID in the data set on Spleen [4]; “Active” with Brain [5]; 2 %ID with Kidney [6]. Besides, the Drug uptake with Stomach [7] is 0.67 %ID; in [8] it was “Active”; in the data set with Heart [9] it was 0.75 %ID; with Lung [10] it was 0.85 %ID; in the data set with Lung [11], 1.2 %ID; with Spleen [12], 0.39 %ID. Moreover, the Drug uptake with Kidney [13] is on record as 1.78 %ID; in the data set with Intestine [14], 0.65 %ID; with Brain [15], 1.05 %ID; with Spleen [16], 0.9 %ID; in the data set with Heart [17] it was 0.33 %ID; in the data set on Stomach [18], 1 %ID. The Drug uptake in the data set on Intestine [19] is on record as 1.74 %ID; in the data set on Brain [20], “Active”; with Liver [21], 15.86 %ID; in the data set with Heart [22], 0.4 %ID; in the data set on Intestine [24] it was 0.42 %ID; in the data set on Stomach [25], 1.21 %ID. Further, the Drug uptake result is “Active” in [26]; “Active” in data set [27]; “Not Active” in [28]; 1.37 %ID with Brain [29]; 0.76 %ID in the data set with Lung [30]; 2.69 %ID with Kidney [31]. For the same compound, in [23], the logD was 2.25.

Regarding `CNc1ccc(/C=C/c2ccc(N)cc2)cc1`, the Drug uptake result in the data set filed under Mus musculus [32], with Mus musculus [33] and in the data set filed under Mus musculus [34] was “Active” each time.

Usually logD stands for lipophilicity at a set pH, counting ionised and neutral species. High values mean higher lipophilicity, low ones lower lipophilicity.
